Source: PubChem
M1 agonist – M1 muscarinic receptor agonism | CHO-M1 cells, Fluo-4 calcium fluorescence, agonist mode; active compounds read high | B-score at 10 µM | 64,000 tested, 3% active | AID 626;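 active = fluorescence rise, raw or as B-score row- and column-corrected plate score, outside the 99.7% band of its plate's samples, either direction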
SF-1 act – SF-1 (human) activation. Q13285. CHO-K1 Gal4-SF-1 LBD luciferase reporter; % increase over DMSO SF-1-specific signal. activation, % at 10 µM. 65,000 tested, 1.9% active. AID 522;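 active = activation above the mean activation of all tested compounds plus 3 SD, cut at about 50% in these data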
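Material: CHO-K1 cells with Gal4–hSF-1 LBD chimera plus Gal4-driven luciferase / Input: 4,000 CHO-K1 cells per well / Incubation: compound exposure 20 h at 37 °C / Signal: luminescence read 15 min after SteadyLite luciferase reagent, after room-temperature equilibration / Read-out: percent activation versus DMSO / Benchmarks: DMSO negative control and −SF1 background wells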
HePTP inhibitor – inhibitors of human HePTP phosphatase; P35236; recombinant HePTP phosphatase activity, OD absorbance; inhibition, % at 20 µM; 110,000 tested, 0.64% active; AID 521; in the data active = inhibition above about 50%; inconclusive = no clear call, values can overlap the other calls;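 also: plate controls were vehicle for no effect and reference inhibitor for full effect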
Target sequence (P35236 whole entry, looked up): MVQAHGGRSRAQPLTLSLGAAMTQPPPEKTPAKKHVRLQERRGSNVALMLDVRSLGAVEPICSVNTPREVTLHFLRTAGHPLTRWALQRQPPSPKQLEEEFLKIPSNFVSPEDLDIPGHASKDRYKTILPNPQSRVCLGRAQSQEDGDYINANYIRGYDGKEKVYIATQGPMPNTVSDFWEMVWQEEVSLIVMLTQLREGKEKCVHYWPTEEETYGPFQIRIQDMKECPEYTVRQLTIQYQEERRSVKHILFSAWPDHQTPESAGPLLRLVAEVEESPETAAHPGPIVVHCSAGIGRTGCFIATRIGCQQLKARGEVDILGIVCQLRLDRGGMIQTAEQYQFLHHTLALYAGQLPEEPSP
D1 allo mod – allosterically modulates the human D1 dopamine receptor. 58,000 tested, 5.9% active. P21728. B-score at 10 µM. HEK293 D1, CRE-luciferase, dopamine EC30 potentiation; actives deviate in either direction;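 active = luminescence count or its row- and column-corrected plate score outside the 99.7% band of the plate's sample wells, on either side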
RORA act – activators of human nuclear receptor RORA; AID 560; activation, % at 10 µM; CHO-K1 Gal4-RORA LBD luciferase reporter, luminescence; percent increase over mock-subtracted basal signal; 65,000 tested, 1.5% active;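 active = activation above the mean of all tested compounds plus 3 SD, cut at about 49% in these data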;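 also: 0% = DMSO-treated RORA cells and 100% = added signal equal to DMSO minus mock-transfected cells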
M1 antag – antagonists of rat M1 muscarinic receptor. B-score at 10 µM. CHO-M1 cells, Fluo-4 calcium, ACh EC80 antagonist mode; active compounds read low. P08482. 64,000 tested, 3.4% active;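 active = calcium fluorescence response, raw or row-and-column corrected B-score, differing from the plate sample mean either way at a set confidence level, mostly lower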
M1 ag confirm – rat M1 muscarinic agonism, confirmation; shares compounds with M1 agonist; CHO-M1 cells, Fluo-4 calcium fluorescence, agonist mode; actives lie on both sides; fluorescence change (max-min) at 10 µM; 1,700 tested, 19% active;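 active = fluorescence change differs from the solvent-only DMSO control mean at a set confidence level in both duplicate runs; inconclusive = differs from solvent-only control mean in just one of two runs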;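 also: an EC20 dose of acetylcholine follows compound addition during the same imaging run; raw fluorescence intensity difference in instrument units with no normalization to controls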
M4 agonist ctr – activates rat M4 receptor in counter-screen for M1 agonists | fluorescence change (max-min) at 10 µM | CHO M4/Gqi5 cells, Fluo-4 calcium fluorescence, agonist mode; actives lie on both sides | shares compounds with M1 agonist | 1,700 tested, 9% active;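 active = fluorescence change differing from the plate's solvent-only control wells at 99.7% confidence in both duplicates, whether higher or lower; inconclusive = differs from solvent controls in only one of two duplicates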
An asterisk follows results filed as active; ? = inconclusive; . = not tested or not shown. This is a sample that favours compounds with a hit; in the whole collection about 8.2% have one here.

SMILES	M1 agonist	SF-1 act	HePTP inhibitor	D1 allo mod	RORA act	M1 antag	M1 ag confirm	M4 agonist ctr
Cc1noc(C)c1COC(=O)c1cccc(S(=O)(=O)N2CCCCCC2)c1	3.1*	-32	8	-1.1	-25	-2.2	-17	-39
CC(C)c1nnc(NC(=O)CCC(=O)N2CCN(C3CCCCC3)CC2)s1	3.1*	-7	5	-0.087	-9	-0.027	?	-8.6
Cc1cc(Cl)ccc1OCc1nc(-c2ccc(O)cc2)n[nH]1	4.4*	-2	5	0.73	-6	0.79	4.1	-13
Cc1ccnc(NS(=O)(=O)c2ccc(N=CC3=C(O)CC(C)(C)CC3=O)cc2)n1	0.4	-8	0	0.36	-13	-1.6	.	.
Clc1ccc(Oc2cccc(/C=N/n3cnnc3)c2)cc1	-0.52	2	6	-0.34	0	-1.9	.	.
CCc1ccc(NC(=O)c2cccnc2)cc1	-0.63	33	13	-0.075	-3	-0.68	.	.
c1ccc(-c2nc(-c3ccncc3)no2)cc1	1.1	21	8	-0.9	32	0.61	.	.
COC(=O)c1cc(CC(=O)c2ccc(O)cc2O)c(C)o1	-0.085	-2	4	.	24	0.71	.	.
COc1ccc(C2C(C(C)=O)=C(C)N=c3s/c(=C\c4cc(C)n(C)c4C)c(=O)n32)c(OC)c1 (stereo not given)	144*	-6	11	0.16	-6	-0.086	458*	?
Cc1nn2c(-c3cccc(NC(=O)c4ccco4)c3)nnc2c2ccccc12	5.8*	10	.	-3.3	1	-1	-16	?
O=C1CCC(=O)N1c1nc2nc(-c3ccccc3)cc(-c3ccccc3)n2n1	0.14	-20	11	.	-21	-2.4	.	.
Cc1ccc(S(=O)(=O)N2CCCc3ccccc32)cc1C	.	.	3	.	.	.	.	.
CCOc1ccc(S(=O)(=O)N2CCN(c3ccccc3OC)CC2)c2cccnc12	5.2*	4	7	.	2	-0.52	-16	-49
Cc1c(C(=O)N2CCN(c3ccccn3)CC2)oc2ccccc12	0.79	-2	-6	2	-26	-0.28	.	.
CC(=O)N(c1ccccc1)c1c(F)c(F)c(F)c(F)c1F	3.9*	17	-4	0.15	6	0.21	-7.2	-0.88
CCC(=O)Nc1c(C)ccc2nsnc12	0.25	-22	-10	-0.62	-11	-0.15	.	.
CCOC(=O)c1ccc(NC(=O)N2CCN(c3ccccn3)CC2)cc1	0.82	12	0	0.65	-16	0.0017	.	.
Cc1cc(NC(=O)COc2ncnc3sc(C)c(C)c23)no1	15*	11	3	1	-2	0.45	-11	-16
O=C(CN1CCN(S(=O)(=O)c2cc(Cl)ccc2Cl)CC1)Nc1ccc2c(c1)OCCO2	4.1*	-5	8	2.5	1	0.58	-31*	?
O=C(NCC1COc2ccccc2O1)c1ccco1 (stereo not given)	-0.54	14	6	0.86	-12	-0.46	.	.
CCn1c(=O)n(CC)c2cc(S(=O)(=O)N3CCc4ccccc43)ccc21	2.6*	-2	9	-1	-3	0.42	-6.5	-35
COC(=O)C(C)n1cnc2c(cnn2-c2ccc(Cl)cc2)c1=O (stereo not given)	4.6*	53*	10	.	47	-0.17	-5	-43
Cc1nn(C(=O)c2ccccc2)c2c1C(=O)CC(C)(C)C2	9.7*	-12	12	.	-11	-0.035	-8.5	?
CC(=O)c1cnc(Nc2nc(C)c3ccc(C)cc3n2)nc1C	0.24	-5	4	0.94	-19	0.095	.	.
N=c1c(C(=O)NCc2ccco2)cc2c(=O)n3ccccc3nc2n1CCc1ccccc1	9.6*	-8	11	-3	-18	0.5	39	3.6
SMILES	M1 agonist	SF-1 act	HePTP inhibitor	D1 allo mod	RORA act	M1 antag	M1 ag confirm	M4 agonist ctr
COc1ccc(CC(=O)N2N=C3CCCCCC3C2(O)C(F)(F)F)cc1 (stereo not given)	.	.	5	.	.	.	.	.
CCSc1nnc(NC(=O)c2csc3c2CCCC3)s1	1.1	-12	2	0.15	-23	0	.	.
Cn1c(CCNC(=O)c2ccco2)nc2cc(NS(=O)(=O)c3ccccc3)ccc21	32*	5	7	-0.78	-25	-0.15	?	-68
CCOC(=O)C1CCCN(C(=O)Cn2cccc2C(=O)c2ccccc2)C1 (stereo not given)	-2.6*	-20	10	-0.07	-28	0.45	?	-36
CCOC(=O)C1CCCN(C/C(O)=C(\C#N)c2nc(-c3ccc(Cl)cc3)cs2)C1 (stereo not given)	21*	17	14	-0.082	-27	0.14	?	-29
O=C(CCc1ccccc1)Oc1ccc(Cl)cc1	.	.	-7	.	.	.	.	.
COC(=O)c1ccc(OCC2c3cc(OC)c(OC)cc3CCN2C(=O)c2ccco2)cc1 (stereo not given)	11*	25	2	.	-1	-2.4*	-15	?
CC(=O)CC1(C)OC(N)=C(C#N)C1(C#N)C#N (stereo not given)	0.69	-6	3	0.39	-24	1.1	.	.
O=C(CCN1C(=O)/C(=C\c2ccc(Cl)cc2)SC1=S)Nc1ccc(C(=O)O)cc1	.	.	-15	.	.	.	.	.
CC(=O)Nc1nc(C)c(-c2csc(Nc3ccc(O)cc3)n2)s1	6.4*	-27	2	1.3	-16	-2*	-10	?
CCc1ccc(N(CC(=O)NC2CCCC2)S(=O)(=O)c2c(C)noc2C)cc1	-0.024	10	11	0.041	-7	-0.27	.	.
O=C(c1ccncc1)c1ccc(N2CCN(C3CC(=O)N(Cc4ccccc4)C3=O)CC2)cc1 (stereo not given)	20*	14	3	-1	5	-2.3*	-25*	-49
C=CCNc1ncnc2c1[nH]c1ccc(C)cc12	4.2*	19	-8	-0.63	24	-0.47	18	-22
CCC(=O)N1CCN(c2ccccc2NC(=O)c2cccc(C)c2)CC1	9.8*	11	5	-0.23	-4	-0.57	-15	?
Brc1cccc(-c2nnc(-c3ccc4c(c3)OCO4)o2)c1	.	.	-9	.	.	.	.	.
CC(Oc1ccc(Cl)cc1Cl)C(=O)Nc1ccncc1 (stereo not given)	7.3*	-15	9	-2.9	5	-1	-5	-19
COC(=O)C1=NN(C(=O)c2cccc(Br)c2)C(O)(c2ccc(Cl)cc2)C1 (stereo not given)	.	.	-10	.	.	.	.	.
